Assay results gathered from unrelated publications.
Compare with care: the assays were run in different laboratories.
Target: Serine/threonine-protein kinase WNK3 (WNK3, Homo sapiens, UniProt Q9BYP7)

SMILES	read-out	method	concentration	remaining binding [%]
O=C(c1ccc(Nc2ncc(Cl)c(-c3ccc(Cl)s3)n2)cc1)N1CCC(N2CCCC2)CC1	binding	competition with immobilised ligand	1 µM	73
C[C@H]1CCN(c2nccc(-c3cnn4ncccc34)n2)C1	binding	–	1 µM	98
CC1=C(C#N)[C@@H](c2ccc3[nH]nc(C)c3c2)C(C#N)=C(c2ccc(Cl)cc2)N1	cell-free assay	competition with immobilised ligand	1 µM	100
O=C(Nc1c[nH]nc1C(=O)NC1CCNCC1)c1cc(F)cc(F)c1	binding	competition with immobilised ligand	1 µM	100
CCC(=O)N[C@H]1CC[C@@H](C(=O)N(C)c2ccc(-c3nc4ccccc4o3)cc2)C1	cell-free assay	competition with immobilised ligand	1 µM	92
CN(C)c1ncc(F)c(-c2cnn3ncccc23)n1	binding	–	1 µM	90
c1cncc(-c2cccc(Nc3nccc(NC4CCCCC4)n3)c2)c1	binding	competition with immobilised ligand	10 µM	94
CCN1CCN(Cc2ccc(C(=O)Nc3ccc(C)c(Oc4ccc5c(c4)CC(=O)N5)c3)cc2C(F)(F)F)CC1	binding	competition with immobilised ligand	1 µM	100
COc1cnc(Nc2cccc(S(N)(=O)=O)c2)nc1N1CCN(c2ccccc2)C(=O)C1	binding	competition with immobilised ligand	1 µM	97
Cc1nccc(COC(=O)N2C[C@@H]3[C@@H](CNC(=O)c4ccc5[nH]nnc5c4)[C@@H]3C2)n1	cell-free assay	competition with immobilised ligand	1 µM	91
F[C@@H]1CCN(c2nccc(-c3cnn4ncccc34)n2)C1	binding	–	1 µM	100
Cn1nc(C(F)(F)F)cc1-c1cnc(N2CCc3cc(S(=O)(=O)Nc4c(F)cc(Cl)cc4F)cc(N4CCCC4=O)c32)nc1	cell-free assay	competition with immobilised ligand	1 µM	97
Nc1ncc2c(n1)-c1c([nH]c3ccc(C#CC4CC4)cc13)CCCC2	binding	competition with immobilised ligand	1 µM	89
O=C(c1ccc(Nc2nccc(-c3cc4ccccc4s3)n2)cc1)N1CCC(N2CCCC2)CC1	binding	competition with immobilised ligand	1 µM	100
Cc1cnn2ncc(-c3ccnc(N(C)C)n3)c2c1	binding	–	1 µM	85
Cc1cc(-n2nc(Cc3cc(F)cc(C(F)(F)F)c3)nc2C)ccc1C(N)=O	cell-free assay	competition with immobilised ligand	1 µM	100
N[C@H]1CCN(c2nccc(-c3cnn4ncccc34)n2)C1	binding	–	1 µM	90
CN(c1ccnc(CNc2nc(Nc3ccc4c(c3)CC(=O)N4)ncc2C(F)(F)F)n1)S(C)(=O)=O	cell-free assay	competition with immobilised ligand	1 µM	79
CN(C)c1nccc(-c2cnc3ncccn23)n1	binding	–	1 µM	67
CNC(=O)[C@@H]1CC[C@@H](n2c(-c3ccc4cnccc4c3)nc3ccc(C(=O)NCc4cccc(C(N)=O)c4)cc32)C1	binding	competition with immobilised ligand	1 µM	100
O=C(NCCCN1CCOCC1)c1ccc(Nc2nccc(-c3cc4ccccc4s3)n2)cc1	binding	competition with immobilised ligand	1 µM	100
CN(c1nccc(-c2cnn3ncccc23)n1)C1CC1	binding	–	1 µM	100
